Measurements from ChEMBL document CHEMBL1124216, “A novel class of potential central nervous system agents. 3-Phenyl-2-(1-piperazinyl)-5H-1-benzazepines” (1988).

Tests used:
Assay type in all cases: functional
Mus musculus [1] = assay: Antiexploratory activity (EXPL) of mice determined by an antimex activity meter, 100 mg/kg of dose was administered perorally; No inhibition; details: route oral
Mus musculus [2] = assay: Antitremorine activity(TRM) of mice after peroral administration of 100 mg/kg of compound; No inhibition; details: route oral
Mus musculus [3] = assay: Antireserpine activity (RES) of mice after peroral administration of 100 mg/kg of compound; No inhibition; details: route oral
Mus musculus [4] = assay: Antimaximal electroshock seizure (MES) activity in mice after peroral administration of 100 mg/kg of compound; 0/5; details: route oral
Mus musculus [5] = assay: Antitremorine activity(TRM) of mice after peroral administration of 100 mg/kg of compound; Moderate inhibition (51-71%); details: route oral
Mus musculus [6] = assay: Exploratory activity of mice determined by an antimex activity meter, 50 mg/kg of dose was administered perorally
Method in brief: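 Male Std-ddY mice (20-25 g), five per dose; compound in 0.5% aqueous tragacanth given orally. Two hours later each mouse placed in an Animex activity meter cage and locomotor activity counted for 3 min. Mean suppression expressed as percent inhibition of control; ED50 by Litchfield-Wilcoxon.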

Mus musculus [7] = assay: The homovanillic acid (HVA) levels in mouse brain at 50 mg/kg of dose.
Method in brief: (§1)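 Mice dosed orally in 0.5% aqueous tragacanth; brains of five mice per compound pooled. Homovanillic acid measured in brain extracts and reported as brain level.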

Mus musculus [8] = assay: Antiexploratory activity (EXPL) of mice determined by an antimex activity meter, 50 mg/kg of dose was administered perorally; No inhibition; details: route oral
Mus musculus [9] = assay: The homovanillic acid (HVA) levels in mouse brain at 10 mg/kg of dose.; method in brief: as §1
Mus musculus [10] = assay: 3,4 -Dihydroxy phenylacetic acid (DOPAC) levels in mouse brain at 10 mg/kg dose.
Method in brief: (§2)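 Male Std-ddY mice, 20-25 g, dosed orally with compound in 0.5% aqueous tragacanth. DOPAC was measured fluorometrically after purification by column chromatography on Sephadex G-10 and QAE-Sephadex. Brains from five mice per compound were pooled for each determination.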

Mus musculus [11] = assay: 3,4 -Dihydroxy phenylacetic acid (DOPAC) levels in mouse brain at 50 mg/kg dose.; method in brief: as §2
Canis familiaris = assay: Inhibition of apomorphine induced emesis in dogs at 1 mg/kg of dose.; details: Canis lupus familiaris
Method in brief: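 Beagle dogs (10-15 kg), groups of three, given compound po in a gelatin capsule; 2 h later apomorphine hydrochloride 0.3 mg/kg sc. Vomiting counted for 1 h; mean inhibition as percent of control. ED50 is the dose giving 50% inhibition of emesis, by Litchfield-Wilcoxon.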

Mus musculus [12] = assay: Antitremorine activity(TRM) of mice after peroral administration of 100 mg/kg of compound; Slight inhibition (31-50%); details: route oral
Mus musculus [13] = assay: Antireserpine activity (RES) of mice after peroral administration of 100 mg/kg of compound; Slight inhibition (31-50%); details: route oral
Mus musculus [14] = assay: Antipentylene tetrazole activity was determined in mice when administered perorally; details: po
Method in brief: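 Groups of five male Std-ddY mice received compound orally in 0.5% tragacanth, then pentylenetetrazole 175 mg/kg ip. Blockade of the tonic extensor component scored as anticonvulsant. ED50 was the dose protecting 50% of animals (Litchfield-Wilcoxon).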

Mus musculus [15] = assay: Antimaximal electroshock seizure activity was determined in mice when administered perorally; details: po

Clc1ccc(C2=CCc3ccccc3N=C2N2CCNCC2)cc1.O=C(O)/C=C/C(=O)O
inhibition in vivo at 100 mg/kg (Mus musculus [1]): < 30% | inhibition in vivo at 100 mg/kg (Mus musculus [2]): < 30% | inhibition in vivo at 100 mg/kg (Mus musculus [3]): < 30% | Activity (Mus musculus [4]): 0

Brc1ccc2c(c1)CC=C(c1ccccc1)C(N1CCN(c3ccccc3)CC1)=N2
inhibition in vivo at 100 mg/kg (Mus musculus [1]): < 30% | inhibition in vivo at 100 mg/kg (Mus musculus [2]): < 30% | inhibition in vivo at 100 mg/kg (Mus musculus [3]): < 30% | Activity (Mus musculus [4]): 0

NC(=O)N1CCN(C2=Nc3ccc(Cl)cc3CC=C2c2ccccc2)CC1
inhibition in vivo at 100 mg/kg (Mus musculus [1]): < 30% | inhibition in vivo at 100 mg/kg (Mus musculus [2]): < 30% | inhibition in vivo at 100 mg/kg (Mus musculus [3]): < 30% | Activity (Mus musculus [4]): 0

Clc1ccccc1C1=CCc2ccccc2N=C1N1CCNCC1.O=C(O)/C=C/C(=O)O
inhibition in vivo at 100 mg/kg (Mus musculus [1]): < 30% | inhibition in vivo at 100 mg/kg (Mus musculus [2]): < 30% | inhibition in vivo at 100 mg/kg (Mus musculus [3]): < 30% | Activity (Mus musculus [4]): 0

C1=C(c2ccccc2)C(N2CCOCC2)=Nc2ccccc2C1.Cl
inhibition in vivo at 100 mg/kg (Mus musculus [1]): < 30% | inhibition in vivo at 100 mg/kg (Mus musculus [2]): < 30% | inhibition in vivo at 100 mg/kg (Mus musculus [3]): < 30% | Activity (Mus musculus [4]): 0

CN1CCN(C2=Nc3ccc(Br)cc3CC=C2c2ccc(Cl)cc2)CC1.Cl.Cl
inhibition in vivo at 100 mg/kg (Mus musculus [1]): < 30% | inhibition in vivo at 100 mg/kg (Mus musculus [2]): < 30% | inhibition in vivo at 100 mg/kg (Mus musculus [3]): < 30% | Activity (Mus musculus [4]): 0

CCCc1ccc2c(c1)CC=C(c1ccccc1)C(N1CCN(CCO)CC1)=N2.Cl.Cl
inhibition in vivo at 100 mg/kg (Mus musculus [1]): < 30% | inhibition in vivo at 100 mg/kg (Mus musculus [5]): 51% | inhibition in vivo at 100 mg/kg (Mus musculus [3]): < 30% | Activity (Mus musculus [4]): 0

CCCc1ccc2c(c1)CC=C(c1ccccc1)C(N1CCN(C)CC1)=N2.Cl.Cl
inhibition in vivo at 100 mg/kg (Mus musculus [1]): < 30% | inhibition in vivo at 100 mg/kg (Mus musculus [3]): < 30% | Activity (Mus musculus [4]): 0

CN1CCN(C2=Nc3ccccc3CC=C2c2ccc(Br)cc2)CC1.Cl.Cl
inhibition in vivo at 50 mg/kg (Mus musculus [6]; Mus musculus, po): 13.2% | Inhibition (Mus musculus [6]; route oral, 50 mg/kg): 13.2% | Control (Mus musculus [7]): 294% | inhibition in vivo at 50 mg/kg (Mus musculus [8]): < 30% | Control (Mus musculus [9]): 162% | Control (Mus musculus [10]): 161% | Control (Mus musculus [11]): 233% | inhibition in vivo at 1 mg/kg (Canis familiaris): 72.5%

Cc1ccc(C2=CCc3ccccc3N=C2N2CCN(CCO)CC2)cc1.Cl.Cl
inhibition in vivo at 100 mg/kg (Mus musculus [1]): < 30% | inhibition in vivo at 100 mg/kg (Mus musculus [2]): < 30% | inhibition in vivo at 100 mg/kg (Mus musculus [3]): < 30% | Activity (Mus musculus [4]): 0

Cc1ccc(C2=CCc3ccccc3N=C2N2CCN(C)CC2)cc1.Cl.Cl
inhibition in vivo at 100 mg/kg (Mus musculus [12]): 31% | inhibition in vivo at 100 mg/kg (Mus musculus [1]): < 30% | inhibition in vivo at 100 mg/kg (Mus musculus [13]): 31% | Activity (Mus musculus [4]): 0

Cl.Cl.OCCN1CCN(C2=Nc3cc(Cl)ccc3CC=C2c2ccccc2)CC1
inhibition in vivo at 100 mg/kg (Mus musculus [1]): < 30% | inhibition in vivo at 100 mg/kg (Mus musculus [5]): 51% | inhibition in vivo at 100 mg/kg (Mus musculus [3]): < 30% | Activity (Mus musculus [4]): 0

Cl.Cl.OCCN1CCN(C2=Nc3ccc(Br)cc3CC=C2c2ccc(Cl)cc2)CC1
inhibition in vivo at 100 mg/kg (Mus musculus [1]): < 30% | inhibition in vivo at 100 mg/kg (Mus musculus [2]): < 30% | inhibition in vivo at 100 mg/kg (Mus musculus [3]): < 30% | Activity (Mus musculus [4]): 0

CCN1CCN(C2=Nc3ccccc3CC=C2c2ccccc2Cl)CC1.Cl.Cl
inhibition in vivo at 100 mg/kg (Mus musculus [12]): 31% | inhibition in vivo at 100 mg/kg (Mus musculus [1]): < 30% | inhibition in vivo at 100 mg/kg (Mus musculus [3]): < 30% | Activity (Mus musculus [4]): 0

Cl.Cl.OCCN1CCN(C2=Nc3cc(Cl)ccc3CC=C2c2ccc(Cl)cc2)CC1
inhibition in vivo at 100 mg/kg (Mus musculus [1]): < 30% | inhibition in vivo at 100 mg/kg (Mus musculus [2]): < 30% | inhibition in vivo at 100 mg/kg (Mus musculus [3]): < 30% | Activity (Mus musculus [4]): 0

CCN1CCN(C2=Nc3ccccc3CC=C2c2ccc(C)cc2)CC1.Cl.Cl
inhibition in vivo at 100 mg/kg (Mus musculus [1]): < 30% | inhibition in vivo at 100 mg/kg (Mus musculus [2]): < 30% | inhibition in vivo at 100 mg/kg (Mus musculus [3]): < 30% | Activity (Mus musculus [4]): 0

CC(C)c1ccc2c(c1)CC=C(c1ccccc1)C(N1CCN(CCO)CC1)=N2.Cl.Cl
inhibition in vivo at 100 mg/kg (Mus musculus [1]): < 30% | inhibition in vivo at 100 mg/kg (Mus musculus [2]): < 30% | inhibition in vivo at 100 mg/kg (Mus musculus [3]): < 30% | Activity (Mus musculus [4]): 0

CN1CCN(C2=Nc3cc(Cl)ccc3CC=C2c2ccccc2)CC1.Cl.Cl
inhibition in vivo at 100 mg/kg (Mus musculus [1]): < 30% | inhibition in vivo at 100 mg/kg (Mus musculus [5]): 51% | inhibition in vivo at 100 mg/kg (Mus musculus [3]): < 30% | Activity (Mus musculus [4]): 0

NC(=O)N1c2ccccc2C=Cc2ccccc21 [CARBAMAZEPINE]
ED50 (Mus musculus [14]): 10.3 mg/kg | ED50 (Mus musculus [15]): 13.3 mg/kg

O=C1NC(=O)C(c2ccccc2)(c2ccccc2)N1 [PHENYTOIN]
ED50 (Mus musculus [14]): 3.7 mg/kg | ED50 (Mus musculus [15]): 7.9 mg/kg
